# Source: PubChem
# This excerpt belongs to a sample that is enriched for hits.
# MDM2 E3 inh – inhibitors of human Mdm2 E3 ubiquitin ligase. 210,000 tested, 0.11% active. AID 1230. cell-based MDM2 ubiquitination luciferase reporter, 2 h; 0 = plate control, 100 = twice control, blank-subtracted. signal enhancement, % at 5 µM;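 active = signal enhancement of 30% or more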;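 note: luminescence tracks abundance of the self-degrading MDM2-luciferase fusion protein; higher signal means inhibition of MDM2 E3 ligase activity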
# Target sequence (Q00987 whole entry, looked up, the tested form may be a part): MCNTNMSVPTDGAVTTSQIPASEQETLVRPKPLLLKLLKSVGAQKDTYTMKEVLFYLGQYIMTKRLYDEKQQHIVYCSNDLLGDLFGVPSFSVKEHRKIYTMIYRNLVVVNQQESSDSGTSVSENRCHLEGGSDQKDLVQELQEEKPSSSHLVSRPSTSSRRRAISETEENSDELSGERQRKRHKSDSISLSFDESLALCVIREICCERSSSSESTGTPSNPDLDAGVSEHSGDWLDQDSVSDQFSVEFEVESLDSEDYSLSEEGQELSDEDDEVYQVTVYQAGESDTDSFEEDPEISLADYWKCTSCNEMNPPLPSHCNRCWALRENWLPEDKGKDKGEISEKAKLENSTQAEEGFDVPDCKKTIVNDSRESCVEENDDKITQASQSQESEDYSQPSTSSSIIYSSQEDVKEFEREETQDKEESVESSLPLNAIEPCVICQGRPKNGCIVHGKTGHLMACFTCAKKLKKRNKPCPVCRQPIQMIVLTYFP
#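 Test system: mammalian cells stably expressing self-ubiquitinating, self-degrading MDM2 E3–luciferase fusion; Amount: 2000 cells in each well; Medium: DMEM; Schedule: 4 h settle plus 2 h compound, 37 °C; Technique: SteadyLite luciferase luminescence after 15 min room-temperature reagent incubation; Benchmarks: plate control and blank wells.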
# S1P4 ag – agonists of human S1P4 receptor. O95977. 220,000 tested, 0.35% active. S1P4-expressing cell line, agonist reporter assay. AID 1509. activation, % at 4.98 µM; in the data active = activation above about 11%
# S1P4 antagonist – human S1P4 receptor antagonism; 220,000 tested, 0.26% active; O95977; S1P4-expressing cells, antagonist mode, reporter read-out; inhibition, % at 4.98 µM; in the data active = inhibition above about 29%
# S1P3 antagonist – S1P3 (human) receptor antagonism | CHO S1P3 NFAT-BLA reporter, FRET fluorescence, antagonist mode | inhibition, % at 4.98 µM | 170,000 tested, 0.27% active | AID 485;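 active = inhibition above the plate cutoff, the mean inhibition of test wells on that plate plus 3 SD, cut at about 28% in these data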;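 note: cells challenged with S1P at its EC80 of 0.8 µM; blue over green emission ratio from cleaved BLA substrate after 4 h stimulation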
# L major viab – reduces viability of Leishmania major promastigotes; resazurin fluorescence viability; inhibition, % at 10 µM; 200,000 tested, 9% active; in the data active = inhibition above about 50%;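 note: promastigotes grown with compound for 44 hours at 28 °C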
# Hits are given with their value; n = inactive; x = no result given.
SMILES,MDM2 E3 inh,S1P4 ag,S1P4 antagonist,S1P3 antagonist,L major viab
c1ccc(Nc2nc(-c3ccncc3)cs2)cc1,n,n,n,x,n
CC(C)SC1=NC(C)(C)C=C(/C=C/c2ccc(Cl)cc2Cl)N1,n,n,n,x,95
COc1cccc(NC(=S)N2CCn3cccc3C2c2cccnc2)c1 (stereo unspecified),n,n,n,n,88
Cc1ccc2c(C)c(C(=O)NCc3ccc(S(N)(=O)=O)cc3)oc2c1,n,n,n,n,n
CNC(=S)NC1CC2CCCC(C1)N2Cc1ccc(C)cc1 (stereo unspecified),n,n,n,n,91
Cc1ccc(NC(=O)CSc2nc(N)c3c4c(sc3n2)CSC(C)(C)C4)cc1,n,n,n,n,88
COC(=O)c1cc(=O)n(Cc2ccc(OC)c(OC)c2)c(=Nc2ccc(F)cc2)s1,n,n,n,x,n
COc1ccc2sc(C)[n+](C)c2c1,n,n,n,n,n
Cc1ccc(C)c2[nH]c(=O)c(CN(Cc3ccc4c(c3)OCO4)Cc3nnnn3Cc3ccco3)cc12,n,n,n,n,58
Cc1nn2c(N3CCCC3)cc(C(C)C)nc2c1-c1ccccc1,n,n,n,n,86.7
Cc1ccc(NC(=O)CCC(=O)NNC(=O)NC2CCCCC2)c(C)c1,n,n,n,n,n
CC(C)N(C(=O)COC(=O)[C@@H]1CC(O)CN1S(=O)(=O)c1ccc(C(C)(C)C)cc1)C(C)C (stereo partly specified),n,n,n,n,n
CCOC(=O)N1CCN(Cc2cc(Cl)c3cccnc3c2O)CC1,n,n,n,n,100
CCOc1ccc(NC(=S)N(CCOC)C(C)c2cccnc2)cc1 (stereo unspecified),x,n,n,n,73
O=C(CSc1ncccc1-c1nc2ccccc2[nH]1)NC1CC1,n,n,n,n,n
COc1ccc2cc(C(C)=O)c(=O)oc2c1,n,n,n,n,n
COc1ccc(Cl)cc1N=Cc1c(O)cc(C)oc1=O,x,n,n,x,n
Cn1c(=O)c2c(nc(N3CCNCC3)n2Cc2cccc3ccccc23)n(C)c1=O,n,n,n,n,n
O=C(/C=C/c1ccc(Cl)c([N+](=O)[O-])c1)Nc1ccc(N2CCCC2)cc1,n,n,n,n,67
CSc1nc(C)cc(Oc2ccccc2)n1,n,n,n,n,n
CCCN1CCC2(CC1)C(C#N)=C(N)Oc1c2sc2nc(C)cc(C)c12,n,n,n,x,52.0
CN(C)CC1CCCCC1OC(=O)/C=C/c1ccccc1 (stereo unspecified),x,n,n,n,x
Cc1ccc(NC(=O)c2ccc(COc3ccc4c(c3)CCC4)cc2)c(C)c1,n,n,n,n,n
Cc1ccc(CN2CCSc3ccc(C(=O)NCc4ccco4)cc32)cc1,n,n,n,n,n
Cn1cc(CNCc2cn(C)nc2-c2ccc(C3CCCCC3)cc2)cn1,n,n,n,n,94
SMILES,MDM2 E3 inh,S1P4 ag,S1P4 antagonist,S1P3 antagonist,L major viab
CCN(CC)S(=O)(=O)c1ccc(C(=O)OCCN2C(=O)c3cccc4c(N5CCOCC5)ccc(c34)C2=O)cc1,n,n,n,n,n
Cc1cc(Cl)c(S(=O)(=O)N2CCCCCC2)cc1OCC(N)=O,n,n,n,n,67
COc1cc(C(=O)Nc2cccc(-c3nncn3C)c2)cc(OC)c1OC,n,n,n,n,n
CC(C)NC(=O)c1cnc(N2CCN(c3ccccn3)CC2)c2ccccc12,n,n,n,n,n
COc1cccc(CNC(=S)NC2CCCC2)c1,n,n,n,n,n
Cc1ccc(OCCNC(=O)c2cc(C(=O)NCCOc3ccc(C)cc3)cc([N+](=O)[O-])c2)cc1,n,n,n,n,99.0
O=C(NC1CCCCC1)C(c1ccc(O)cc1)N(CC1CCCO1)C(=O)C1COc2ccccc2O1 (stereo unspecified),n,n,n,x,50.1
COc1ccc([N+](=O)[O-])cc1NC(=O)c1ccc(Br)s1,n,n,n,n,n
COc1ccc(C)cc1S(=O)(=O)N(CC(=O)Nc1ccc2c(c1)OCCO2)Cc1ccccc1,n,n,n,x,74
CN(c1ccccc1)S(=O)(=O)c1ccc(NC(=S)NC(=O)C2CC2)cc1,n,n,n,n,75
O=C1C=CC(=O)N1CCCCCCN1C(=O)C=CC1=O,n,n,79,n,n
